Hits are enriched below; roughly 3.9% of the tested compounds scored in any of these assays.
M1 ag = human M1 muscarinic receptor agonists, primary screen, Fluo-8 calcium fluorescence, CHO-K1 cells, HTS | Muscarinic acetylcholine receptor M1 (Homo sapiens), P11229 | CHO-K1 hM1, agonist mode; 0% DMSO, 100% acetylcholine EC100 | activation, % at 3 µM | 360,000 compounds, 0.33% hits | AID 588814, 2011;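 active = activation above the run's mean compound activation plus 3 SD, cut at about 16% in these data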;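 also: peak over basal fluorescence ratio within a 140 s kinetic read after compound addition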
Target sequence (P11229 whole entry, looked up): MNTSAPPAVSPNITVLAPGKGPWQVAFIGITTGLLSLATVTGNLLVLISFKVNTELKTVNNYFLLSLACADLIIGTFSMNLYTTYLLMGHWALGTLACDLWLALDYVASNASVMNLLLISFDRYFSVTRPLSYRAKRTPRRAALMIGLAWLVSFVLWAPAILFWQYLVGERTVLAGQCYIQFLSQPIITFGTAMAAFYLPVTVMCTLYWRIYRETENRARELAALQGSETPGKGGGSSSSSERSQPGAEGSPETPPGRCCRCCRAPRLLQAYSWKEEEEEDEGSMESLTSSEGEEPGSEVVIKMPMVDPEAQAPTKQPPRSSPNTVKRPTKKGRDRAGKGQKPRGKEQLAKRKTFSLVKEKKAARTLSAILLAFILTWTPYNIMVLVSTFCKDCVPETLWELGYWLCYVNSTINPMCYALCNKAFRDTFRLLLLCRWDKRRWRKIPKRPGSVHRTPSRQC
M1 antag = human M1 muscarinic receptor antagonists, primary screen, CHO-K1 cells, Fluo-8 calcium fluorescence, 1536-well | 360,000 compounds, 1.3% hits | CHO-K1 hM1, ACh EC80 antagonist | Muscarinic acetylcholine receptor M1 (Homo sapiens), P11229 | inhibition, % at 3 µM;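 active = percent inhibition above its own plate's cutoff, namely the mean of that plate's compound wells plus 3 SD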;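 also: peak over basal fluorescence ratio during 140 s after agonist addition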
TAAR1 antagonist = human TAAR1 antagonists, primary screen, Fluo-8 calcium fluorescence, CHO RD-HGA16 cells. 360,000 compounds, 1.5% hits. AID 624466, 2012. inhibition, % at 3 µM. antagonist;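 active = inhibition above a per-plate cutoff, the mean inhibition of test compounds on that plate plus 3 SD, cut at about 49% in these data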
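Material: CHO RD-HGA16 cells bearing hTAAR1; compound dosing: one-point dosing, 3 µM nominal final; schedule: dye loading 75 min at 37 °C, then 30 min room temperature; measured by: calcium fluorescence with Fluo-8; control set: vehicle and agonist controls; replication: n of 1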
TAAR1 ag = human TAAR1 agonists, primary screen, Fluo-8 calcium fluorescence, CHO RD-HGA16 cells. Trace amine-associated receptor 1 (Homo sapiens), Q96RJ0. vehicle wells 0%, saturating PEA agonist 100%. activation, % at 3 µM. 360,000 compounds, 0.99% hits. AID 624467, 2012;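 active = activation above the mean activation of all test compounds in the run plus 3 SD, cut at about 38% in these data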
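Benchmarks: low control DMSO, high control PEA (EC100); System: CHO RD-HGA16 cells carrying human TAAR1 plus Gα16; Detection: Fluo-8 fluorescence, 5 s baseline then 140 s kinetic read; Schedule: 17-24 h plating, Fluo-8 75 min 37 °C, 30 min RT; Read-out basis: % activation from peak over basal fluorescence ratio, DMSO-to-PEA scaled.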
HTR2A ag = mouse Htr2a agonists via beta-arrestin recruitment, primary screen, cell-based, luminescence | 5-hydroxytryptamine receptor 2A (Mus musculus), P35363 | CHO-K1 mHTR2A beta-arrestin complementation; percent of 30 µM serotonin response | activation, % at 7.6 µM | 360,000 compounds, 0.66% hits | AID 624169, 2012;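 active = activation above a run cutoff, the mean activation of all tested compounds plus 3 SD, cut at about 14% in these data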
M1 PAM = human M1 muscarinic receptor positive allosteric modulators, primary screen, CHO-K1 cells, Fluo-8 calcium fluorescence, 1536-well; Muscarinic acetylcholine receptor M1 (Homo sapiens), P11229; CHO-K1 hM1, ACh EC20; 0% = ACh EC20, 100% = maximal ACh; activation, % at 3 µM; 360,000 compounds, 0.088% hits; AID 588819, 2011; in the data active = activation above about 19%, passing the limit was not always enough
TAAR1 nonsel count = nonselective antagonists in TAAR1 counter-screen cells, counter-screen for hTAAR1 antagonist project, cell-based, fluorescence, calcium; shares compounds with TAAR1 antagonist; counterscreen cell line, antagonist mode; 2,400 compounds, 77% hits; inhibition, % at 3 µM; in the data active = inhibition above about 22%;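 also: CHO-Ga16 host cells stimulated with ATP at an EC80 level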
TAAR1 antag conf = human TAAR1 antagonists, retest of hits, confirmation, cell-based, fluorescence | shares compounds with TAAR1 antagonist | TAAR1-expressing cells, fluorescence antagonist read-out | inhibition, % at 3 µM | 2,400 compounds, 40% hits | AID 651785, 2012; in the data active = inhibition above about 49%;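 also: CHO-Ga16 host cells challenged with agonist PEA near its EC80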
Ga16 nonsel ag = calcium activation in Ga16-expressing cells, counter-screen for TAAR1 antagonist project, cell-based, fluorescence; activation, % at 3 µM; 2,400 compounds, 18% hits; AID 651953, 2012; agonist counterscreen; shares compounds with TAAR1 antagonist; in the data active = activation above about 12%
TAAR1 ag count = TAAR1 activation by candidate antagonists – cell-based, fluorescence, counter-screen for TAAR1 antagonist project; shares compounds with TAAR1 antagonist; hTAAR1 cell line, agonist mode; activation, % at 3 µM; 2,400 compounds, 2% hits; in the data active = activation above about 37%;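 also: CHO cells stably expressing TAAR1 with calcium dye readout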
Numbers stand for hits; n = inactive; x = no result shown.

SMILES	M1 ag	M1 antag	TAAR1 antagonist	TAAR1 ag	HTR2A ag	M1 PAM	TAAR1 nonsel count	TAAR1 antag conf	Ga16 nonsel ag	TAAR1 ag count
C/C(=N/NS(=O)(=O)c1ccc(C)cc1)c1c(O)c2ccccc2oc1=O	n	n	n	n	n	n	x	x	x	x
COc1ccc(OC)c(N(CC(=O)NCc2ccccc2)S(=O)(=O)c2ccc(OC)c(OC)c2)c1	n	n	50.9	n	n	n	21.6	n	n	n
c1ccc(CSC2=NCCCN2)cc1	n	n	n	n	n	n	x	x	x	x
O=C1N[C@@H](c2ccccc2)COC(=O)[C@@H](Cc2ccc(F)cc2)CC/C=C/C[C@H]1CC(=O)N(CCO)Cc1ccccc1	n	28.1	70.9	n	n	n	31.5	55.8	13.8	n
COC(=O)c1ccc(NC(=O)CSc2nnnn2C2CCCCC2)cc1	n	n	65	n	n	n	n	n	n	n
CN(C)CCCN(C(=O)c1ccc(S(=O)(=O)N(C)C)cc1)c1nc2ccc(F)cc2s1	n	n	n	n	n	n	x	x	x	x
COc1ccc(C(=O)Nc2ccc(N3CCN(C(=O)c4ccccc4C)CC3)cc2)cc1	n	n	65.3	n	n	n	24.0	n	13.6	n
O=C(c1ccc(-c2nc3ccccc3s2)o1)N1CCN(c2ccccc2O)CC1	n	n	64	n	n	n	29	n	n	n
Cc1ccc(S(=O)(=O)N2CCN(C(=O)c3ccc(-n4cncn4)c([N+](=O)[O-])c3)CC2)c(C)c1	n	n	n	n	n	n	x	x	x	x
NC(=O)C1CCN(C(=O)c2cc(-c3ccccc3Cl)nc3ccccc23)CC1	n	n	n	n	n	n	x	x	x	x
COC(=O)c1ccccc1-c1ccc(/C=N/Nc2nc(N3CCCC3)nc(N3CCCC3)n2)o1	n	n	69	n	n	n	n	n	n	n
O=C(NCc1ccccc1)C(c1ccc(O)cc1)N(C(=O)c1cnccn1)c1ccccc1 (configuration not stated)	n	n	63	n	n	n	34	53	n	n
Cc1cc2oc(C(=O)Nc3c(C)n(C)n(-c4ccccc4)c3=O)c(C)c2cc1C	n	n	n	n	n	n	x	x	x	x
O=C(NCc1ccc(F)cc1)c1cccc2c1C(=O)c1ccc(N3CCC(Cc4ccccc4)CC3)cc1S2(=O)=O	n	n	n	n	n	n	x	x	x	x
CC(C)(C)c1ccc(S(=O)(=O)Nc2noc3ccccc23)cc1	n	n	n	n	n	n	x	x	x	x
Cc1nn2cnnc2c(C)c1Cc1ccc(Cl)cc1	n	n	n	n	n	n	x	x	x	x
CCOc1ccc(NC(=O)CC2C(=O)N(c3ccc(OC)c(Cl)c3)C(=S)N2C2CC2)cc1 (configuration not stated)	n	n	n	n	n	n	x	x	x	x
Cc1ccc(NC(=O)CC2S/C(=N/c3nccs3)N(C)C2=O)cc1C (configuration not stated)	n	n	55	n	n	n	31	50	n	n
O=C(NCc1ccccc1Cl)c1ccc(Br)o1	n	n	104	n	n	n	n	n	n	n
Cc1ccc(OCC(=O)NNC(=O)C2CCN(c3ncnc4sc(C)c(C)c34)CC2)cc1	n	n	50.3	n	n	n	26.5	n	n	n
CC(=O)Nc1ccc(S(=O)(=O)N(C)CC(=O)Nc2ccccc2N2CCCC2)cc1	n	n	55	n	n	n	30	n	n	n
O=C(CSc1nnnn1C1CCCC1)NCCc1ccccc1	n	n	55	n	n	n	n	73	n	52
COC(=O)[C@]12CCCCC=C1N(Cc1ccc3c(c1)OCO3)C(=O)[C@H](CC(=O)N1CCSCC1)C2	x	x	67	n	n	x	26	n	n	n
O=C(Cn1cc(C(F)(F)F)cc(Cl)c1=O)NCc1ccc(F)cc1	n	n	n	n	n	n	x	x	x	x
CCCCCNC(=O)C(c1ccnc2ccccc12)n1c(=O)c(-c2cc3ccccc3[nH]2)nc2ccccc21 (configuration not stated)	x	x	n	n	n	x	x	x	x	x
SMILES	M1 ag	M1 antag	TAAR1 antagonist	TAAR1 ag	HTR2A ag	M1 PAM	TAAR1 nonsel count	TAAR1 antag conf	Ga16 nonsel ag	TAAR1 ag count
CCN=c1sc(C(=O)NCCc2ccccc2)cc(=O)n1CC	n	30	55	n	n	n	31	53	n	n
O=C(CC1(O)C(=O)Nc2ccccc21)c1ccccc1 (configuration not stated)	n	n	n	n	n	n	x	x	x	x
COc1ccc(N(CC(=O)NCCSc2ccccc2)S(=O)(=O)c2ccccc2)cc1	n	n	65	n	n	n	22	n	n	n
COC(=O)C1=C(C)Nc2nnnn2C1c1ccccc1Cl (configuration not stated)	n	n	n	n	n	n	x	x	x	x
COc1ccccc1N1CCN(C(=O)c2oc3c(c2C)C(=O)CC(C)(C)C3)CC1	n	n	75	n	n	n	32	56	n	n
Cc1cccc(S(=O)(=O)NC(=O)C2(C)CCN2C(=O)c2sccc2C)c1 (configuration not stated)	n	n	n	n	n	n	x	x	x	x
COC(=O)c1ccc(NC(=O)CCc2nnc3ccc(NCc4ccco4)nn23)cc1	n	n	n	n	n	n	x	x	x	x
CC1(c2nnc(-c3ccc(Cl)cc3)o2)CC(c2c(Cl)cccc2Cl)=NO1 (configuration not stated)	n	n	56	n	n	n	23	n	n	n
Cc1ccc2nc(-c3ccccc3)cc(C(=O)N3CCN(c4ccccc4O)CC3)c2c1	n	n	66	n	n	n	33	51	n	n

High-throughput results deposited in PubChem BioAssay by The Scripps Research Institute Molecular Screening Center.
